Data from ChEMBL document CHEMBL3808289, “Discovery of a Selective Series of Inhibitors of Plasmodium falciparum HDACs” (ACS Med Chem Lett, 2016).
Activity calls are given as the source filed them. The rule behind the calls is not given here.

Columns and labels:
Histone deacetylase 1 = Histone deacetylase 1 (Homo sapiens, UniProt Q13547); assay: Inhibition of recombinant human His-tagged HDAC1 expressed in insect cells preincubated for 10 mins followed by addition of FLUOR DE LYS as fluorescent substrate measured after 1 hr by spectrophotometry
Sequence of Histone deacetylase 1 (Q13547 whole entry): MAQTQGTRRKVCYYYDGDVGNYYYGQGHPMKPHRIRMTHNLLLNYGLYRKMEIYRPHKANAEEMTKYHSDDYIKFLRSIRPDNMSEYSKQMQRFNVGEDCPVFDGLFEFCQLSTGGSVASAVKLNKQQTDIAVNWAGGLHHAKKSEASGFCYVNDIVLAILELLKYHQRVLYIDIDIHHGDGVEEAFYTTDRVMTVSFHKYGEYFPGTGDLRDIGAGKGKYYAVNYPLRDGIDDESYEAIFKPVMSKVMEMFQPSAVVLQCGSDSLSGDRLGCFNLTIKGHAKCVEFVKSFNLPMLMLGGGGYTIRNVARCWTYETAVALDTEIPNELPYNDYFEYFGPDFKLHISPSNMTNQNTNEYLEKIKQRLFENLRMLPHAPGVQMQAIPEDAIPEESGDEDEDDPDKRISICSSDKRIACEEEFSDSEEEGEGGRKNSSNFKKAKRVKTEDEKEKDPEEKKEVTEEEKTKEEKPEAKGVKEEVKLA

HDAC1 = assay: Selectivity index, ratio of IC50 for HDAC1 in human HeLa cells to EC50 for Plasmodium falciparum 3D7 infected human erythrocytes; type: toxicity, cell-based; settings: read-out: Ratio IC50/EC50
[1] = Inhibition of class 1 histone deacetylase in human HeLa cells using FLUOR DE LYS as fluorescent substrate after 4 hrs by spectrophotometry; type: cell-based
How it was run: (§1)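 Cell-based read-outs (parasite growth in erythrocytes; class I HDAC activity in HeLa) were run with multiple repetitions of each assay to limit variability.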

Plasmodium falciparum = assay: Antimalarial activity against Plasmodium falciparum 3D7 infected human erythrocytes assessed as parasite growth inhibition after 72 hrs by spectrophotometry; type: functional, organism-based; settings: 3D7, 72 h; how it was run: as §1
[2] = Clearance in NMRI mouse plasma; type: ADME, organism-based
Plasma = assay: Drug uptake in NMRI mouse plasma at 10 mg/kg, po; type: ADME, organism-based; settings: in vivo
[3] = Clearance in NMRI mouse plasma 2 mg/kg, iv by LC-MS/MS analysis; type: ADME, organism-based
[4] = Oral bioavailability in NMRI mouse at 10 mg/kg; type: ADME, organism-based; settings: in vivo
[5] = system: Plasmodium falciparum 3D7; assay: Inhibition of recombinant Plasmodium falciparum 3D7 Flag-tagged HDAC1 Y301H mutant assessed as loss of enzyme activity
How it was run: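 The Y301H mutant is a putative catalytic-site mutant of PfHDAC1. It was expressed as a Flag-fusion in insect or mammalian cells and purified on anti-Flag affinity gel. Deacetylase activity was measured in vitro with fluorogenic substrates, alongside wild-type PfHDAC1.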

SMILES | IC50 (Histone deacetylase 1) | selectivity ratio (HDAC1) | IC50 [1] | EC50 (Plasmodium falciparum) | clearance [2] | Drug uptake (Plasma) | clearance [3] | bioavailability [4] | inhibition [5]
CNC(=O)CCCCC[C@H](NC(=O)c1cncs1)c1ncc(-c2ccc3ccncc3c2)[nH]1 | 600 nM | 18 | 4750 nM | 270 nM |  |  |  |  | 
CNC(=O)CCCCC[C@H](NC(=O)c1cncs1)c1ncc(-c2ccc3[nH]nnc3c2)[nH]1 | > 5000 nM | > 2.5 | > 25000 nM | 10000 nM |  |  |  |  | 
CNC(=O)CCCCC[C@H](NC(=O)c1cncs1)c1ncc(-c2ccc3cc(C(F)(F)F)ncc3c2)[nH]1 | 290 nM | 20 | 2040 nM | 100 nM |  |  |  |  | 
CNC(=O)CCCCC[C@H](NC(=O)c1cncs1)c1ncc(-c2ccc(-n3cccn3)cc2)[nH]1 | 2490 nM | 23 | 20500 nM | 900 nM |  |  |  |  | 
CNC(=O)CCCCC[C@H](NC(=O)C12CCN(CC1)CC2)c1ncc(-c2ccc3ccccc3c2)[nH]1 | 340 nM | 12 | 3770 nM | 310 nM | 60 mL/min/kg | Not Active |  |  | 
CNC(=O)CCCCC[C@H](NC(=O)c1cncs1)c1ncc(-c2ccc3[nH]cnc3c2)[nH]1 | > 2500 nM | > 2.1 | > 25000 nM | 12000 nM |  |  |  |  | 
CNC(=O)CCCCC[C@H](NC(=O)c1cncs1)c1ncc(-c2ccc3cccnc3c2)[nH]1 | > 5000 nM | > 6.6 | > 25000 nM | 3810 nM |  |  |  |  | 
CNC(=O)CCCCC[C@H](NC(=O)c1cncs1)c1ncc(-c2cc3ccccc3[nH]c2=O)[nH]1 | > 2500 nM | > 54 | > 25000 nM | 500 nM |  |  |  |  | 
CNC(=O)CCCCC[C@H](NC(=O)C12CCN(CC1)CC2)c1ncc(-c2cc3ccccc3nc2OC)[nH]1 | 250 nM | 4.7 | 2450 nM | 520 nM |  | Not Active | 10 mL/min/kg |  | 
CCC(=O)CCCCC[C@H](NC(=O)C12CCN(CC1)CC2)c1ncc(-c2ccc3ccccc3c2)[nH]1 | 1.4 nM | 2.5 | 94 nM | 38 nM |  |  |  |  | 
CNC(=O)CCCCC[C@H](NC(=O)Cn1ccnn1)c1ncc(-c2cc3ccccc3nc2OC)[nH]1 | 1760 nM | 3.8 | 6650 nM | 1760 nM |  |  |  | 20% | 
CNC(=O)CCCCC[C@H](NC(=O)c1cncs1)c1ncc(-c2ccc3[nH]ncc3c2)[nH]1 | 2120 nM | 12 | 7630 nM | 630 nM |  |  |  |  | 
CNC(=O)CCCCC[C@H](NC(=O)c1cncs1)c1ncc(-c2ccc3ccnc(OC)c3c2)[nH]1 | 2620 nM | 4.1 | 20100 nM | 4860 nM |  |  |  |  | 
CNC(=O)CCCCC[C@H](NC(=O)c1cncs1)c1ncc(-c2cccc3cccnc23)[nH]1 | > 2500 nM | > 3 | > 25000 nM | 8280 nM |  |  |  |  | 
CNC(=O)CCCCC[C@H](NC(=O)c1cncs1)c1ncc(-c2ccc3ccccc3c2C)[nH]1 | 23900 nM | > 1 | > 25000 nM | 23700 nM |  |  |  |  | 
CCC(=O)CCCCC[C@H](NC(=O)C1CN(C)C1)c1ncc(-c2cc3ccccc3nc2OC)[nH]1 |  |  |  |  |  |  |  |  | inactive
CNC(=O)CCCCC[C@H](NC(=O)c1cncs1)c1ncc(-c2ccc3[nH]ccc3c2)[nH]1 | 1280 nM | 19 | 6330 nM | 330 nM |  |  |  |  | 
CNC(=O)CCCCC[C@H](NC(=O)c1cncs1)c1ncc(-c2ccc(-c3cscn3)cc2)[nH]1 | 2160 nM | 14 | 8130 nM | 570 nM |  |  |  |  | 
CNC(=O)CCCCC[C@H](NC(=O)c1cncs1)c1ncc(-c2ccc3ccccc3c2)[nH]1 | 320 nM | 5.7 | 1700 nM | 300 nM |  |  |  |  | 
CNC(=O)CCCCC[C@H](NC(=O)c1cncs1)c1ncc(-c2ccc(-c3ccccc3)cc2)[nH]1 | > 5000 nM | > 3.3 | > 25000 nM | 7570 nM |  |  |  |  | 
CNC(=O)CCCCC[C@H](NC(=O)c1cncs1)c1ncc(-c2cc3ccccc3nc2OC)[nH]1 |  |  | 890 nM | 570 nM |  |  |  | 10% | 
CNC(=O)CCCCC[C@H](NC(=O)c1cncs1)c1ncc(-c2ccc3cc(OC)ncc3c2)[nH]1 | 390 nM | 14 | 1370 nM | 100 nM |  |  |  |  | 
